Source: ChEMBL document CHEMBL4376814, “Novel cyclin-dependent kinase 9 (CDK9) inhibitor with suppression of cancer stemness activity against non-small-cell lung cancer” (Eur J Med Chem, 2019)

Key:
[1] = target: T1, CDK4/Cyclin D3 (Homo sapiens) (UniProt P11802+P30281); experiment: Inhibition of recombinant full-length human CDK4/cyclinD3 at 500 nM using Rb fragment as substrate measured after 40 mins in presence of [gamma33P]ATP by scintillation counting method relative to control; type: protein-complex assay
Method in brief: (§1)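 Percent inhibition of kinase activity at a single compound concentration, measured by the outsourced Eurofins KinaseProfiler panel. Values are the mean of two independent experiments.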

NCI-H1299 [2] = experiment: Antiproliferative activity against human H1299 cells assessed as inhibition of cell viability at 10 uM after 72 hrs by CCK-8 assay relative to control; type: functional; conditions: NCI-H1299, 72 h
Method in brief: (§2)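 Single-concentration viability screen using CCK-8. Cells were seeded at 3000/well and treated for 72 h. A450 read after 1-4 h with reagent. Percent inhibition calculated against untreated control and blank wells as (Ac−As)/(Ac−Ab)×100%.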

CDK9/cyclin T1 = CDK9/cyclin T1 (Homo sapiens, UniProt P50750); experiment: Inhibition of recombinant full-length human CDK9/cyclinT1 using KTFCGTPEYLAPEVRREPRILSEEEQEMFRDFDYIADWC peptide as substrate measured after 40 mins in presence of [gamma33P]ATP by scintillation counting method; type: protein-complex assay
Sequence of CDK9/cyclin T1 (O60563 whole entry): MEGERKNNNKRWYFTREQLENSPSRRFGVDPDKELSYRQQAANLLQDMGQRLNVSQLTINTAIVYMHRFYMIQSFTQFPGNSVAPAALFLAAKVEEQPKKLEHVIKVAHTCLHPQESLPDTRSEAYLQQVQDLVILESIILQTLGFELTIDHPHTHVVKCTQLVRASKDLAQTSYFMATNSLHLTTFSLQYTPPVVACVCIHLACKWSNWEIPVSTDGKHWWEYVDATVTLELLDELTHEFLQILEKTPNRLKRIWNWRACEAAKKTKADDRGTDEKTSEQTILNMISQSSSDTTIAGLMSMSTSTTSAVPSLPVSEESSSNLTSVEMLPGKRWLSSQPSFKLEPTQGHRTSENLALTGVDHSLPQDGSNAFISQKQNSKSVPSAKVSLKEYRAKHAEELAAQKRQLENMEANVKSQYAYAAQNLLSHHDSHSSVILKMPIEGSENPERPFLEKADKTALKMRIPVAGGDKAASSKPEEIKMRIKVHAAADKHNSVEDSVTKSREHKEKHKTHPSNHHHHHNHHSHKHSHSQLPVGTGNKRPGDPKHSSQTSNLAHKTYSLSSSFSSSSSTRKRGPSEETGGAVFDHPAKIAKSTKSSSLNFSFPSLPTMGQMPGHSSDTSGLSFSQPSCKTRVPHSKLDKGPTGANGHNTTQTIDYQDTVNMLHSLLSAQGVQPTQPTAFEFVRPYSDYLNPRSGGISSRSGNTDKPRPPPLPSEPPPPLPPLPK
Sequence of CDK9/cyclin T1 (P50750 whole entry): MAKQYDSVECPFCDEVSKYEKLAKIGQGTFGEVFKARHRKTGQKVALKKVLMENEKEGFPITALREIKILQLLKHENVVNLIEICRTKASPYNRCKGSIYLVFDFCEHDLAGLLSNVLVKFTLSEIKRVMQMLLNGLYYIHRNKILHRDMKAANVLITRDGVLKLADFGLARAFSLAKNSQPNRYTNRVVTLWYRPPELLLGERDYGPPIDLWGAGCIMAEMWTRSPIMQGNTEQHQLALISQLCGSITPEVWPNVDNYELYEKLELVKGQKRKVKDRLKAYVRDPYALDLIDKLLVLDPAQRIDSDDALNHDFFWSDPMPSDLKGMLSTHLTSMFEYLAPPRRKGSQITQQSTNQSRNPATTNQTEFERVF
Method in brief: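 IC50 against CDK9/cyclin T1, determined by the outsourced Eurofins KinaseProfiler service. Values are the mean of two independent experiments.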

[3] = target: T2, CDK6/cyclin D3 (Homo sapiens) (UniProt P30281+Q00534); experiment: Inhibition of recombinant full-length human CDK6/cyclinD3 at 1 uM using histone H1 as substrate measured after 40 mins in presence of [gamma33P]ATP by scintillation counting method relative to control; type: protein-complex assay; method in brief: as §1
A549 [4] = experiment: Antiproliferative activity against human A549 cells assessed as inhibition of cell viability at 1 uM after 72 hrs by CCK-8 assay relative to control; type: functional; conditions: A549, 72 h; method in brief: as §2
NCI-H1299 [5] = experiment: Antiproliferative activity against human H1299 cells assessed as inhibition of cell viability at 1 uM after 72 hrs by CCK-8 assay relative to control; type: functional; conditions: NCI-H1299, 72 h; method in brief: as §2
[6] = target: T1, CDK4/Cyclin D3 (Homo sapiens); experiment: Inhibition of recombinant full-length human CDK4/cyclinD3 at 1 uM using Rb fragment as substrate measured after 40 mins in presence of [gamma33P]ATP by scintillation counting method relative to control; type: protein-complex assay; method in brief: as §1
A549 [7] = experiment: Antiproliferative activity against human A549 cells assessed as inhibition of cell viability at 10 uM after 72 hrs by CCK-8 assay relative to control; type: functional; conditions: A549, 72 h; method in brief: as §2
[8] = target: T3, CDK9/cyclin T1 (Homo sapiens) (UniProt O60563+P50750); experiment: Inhibition of recombinant full-length human CDK9/cyclinT1 at 500 nM using KTFCGTPEYLAPEVRREPRILSEEEQEMFRDFDYIADWC peptide as substrate measured after 40 mins in presence of [gamma33P]ATP by scintillation counting method relative to control; type: protein-complex assay; method in brief: as §1
[9] = target: T3, CDK9/cyclin T1 (Homo sapiens); experiment: Inhibition of recombinant full-length human CDK9/cyclinT1 at 1 uM using KTFCGTPEYLAPEVRREPRILSEEEQEMFRDFDYIADWC peptide as substrate measured after 40 mins in presence of [gamma33P]ATP by scintillation counting method relative to control; type: protein-complex assay; method in brief: as §1
[10] = target: T2, CDK6/cyclin D3 (Homo sapiens); experiment: Inhibition of recombinant full-length human CDK6/cyclinD3 at 500 nM using histone H1 as substrate measured after 40 mins in presence of [gamma33P]ATP by scintillation counting method relative to control; type: protein-complex assay; method in brief: as §1
MCF7 [11] = experiment: Antiproliferative activity against human MCF7 cells assessed as inhibition of cell viability at 10 uM after 72 hrs by CCK-8 assay relative to control; type: functional; conditions: MCF7, 72 h; method in brief: as §2
HepG2 [12] = experiment: Antiproliferative activity against human HepG2 cells assessed as inhibition of cell viability at 10 uM after 72 hrs by CCK-8 assay relative to control; type: functional; conditions: HepG2, 72 h; method in brief: as §2
SiHa [13] = experiment: Antiproliferative activity against human SiHa cells assessed as inhibition of cell viability at 500 nM after 72 hrs by CCK-8 assay relative to control; type: functional; method in brief: as §2
MCF7 [14] = experiment: Antiproliferative activity against human MCF7 cells assessed as inhibition of cell viability at 500 nM after 72 hrs by CCK-8 assay relative to control; type: functional; conditions: MCF7, 72 h; method in brief: as §2
HepG2 [15] = experiment: Antiproliferative activity against human HepG2 cells assessed as inhibition of cell viability at 500 nM after 72 hrs by CCK-8 assay relative to control; type: functional; conditions: HepG2, 72 h; method in brief: as §2
SiHa [16] = experiment: Antiproliferative activity against human SiHa cells assessed as inhibition of cell viability at 10 uM after 72 hrs by CCK-8 assay relative to control; type: functional; method in brief: as §2
[17] = target: T3, CDK9/cyclin T1 (Homo sapiens); experiment: Potency index, ratio of ribociclib IC50 to compound IC50 for inhibition of recombinant full-length human CDK9/cyclinT1; type: protein-complex assay

inhibition [1] [%] | IC50 (CDK9/cyclin T1) [µM] | inhibition [3] [%] | inhibition [6] [%] | inhibition [8] [%] | inhibition [9] [%] | inhibition [10] [%] | Ratio IC50 [17] | SMILES | inhibition at 10 µM (NCI-H1299 [2]) [%] | inhibition at 1 µM (A549 [4]) [%] | inhibition at 1 µM (NCI-H1299 [5]) [%] | inhibition at 10 µM (A549 [7]) [%] | inhibition at 10 µM (MCF7 [11]) [%] | inhibition at 10 µM (HepG2 [12]) [%] | inhibition at 0.5 µM (SiHa [13]) [%] | inhibition at 0.5 µM (MCF7 [14]) [%] | inhibition at 0.5 µM (HepG2 [15]) [%] | inhibition at 10 µM (SiHa [16]) [%]
60 | 0.05 | 52 | 67 | 90 | 92 |  |  | CN(C)C(=O)c1cc2cnc(Nc3ccc(C(=O)NCCCCCCCN=C=S)cc3F)nc2n1C1CCCC1 | 35.8 | 0.05 | -9.23 | 12.7 |  |  |  |  |  | 
 | 0.042 | 61 | 55 | 89 | 91 |  |  | CN(C)C(=O)c1cc2cnc(Nc3ccc(C(=O)NCCCCN=C=S)cc3O)nc2n1C1CCCC1 | 51.8 | 30.3 | 10.7 | 41.7 |  |  |  |  |  | 
75 | 0.01 | 82 | 86 | 98 | 97 | 41 |  | CN(C)C(=O)c1cc2cnc(Nc3ccc(C(=O)NCCCN=C=S)cc3F)nc2n1C1CCCC1 | 78.5 | 16.7 | 9.27 | 60.2 |  |  |  |  |  | 
 | 0.033 | 60 | 59 | 91 | 92 |  |  | CN(C)C(=O)c1cc2cnc(Nc3ccc(C(=O)NCCCCCN=C=S)cc3O)nc2n1C1CCCC1 | 80.7 | 23.1 | 22.6 | 30.7 |  |  |  |  |  | 
74 | 0.012 | 85 | 83 | 99 | 97 | 56 |  | CN(C)C(=O)c1cc2cnc(Nc3ccc(C(=O)NCCCCCCCN=C=S)cc3)nc2n1C1CCCC1 | 107 | 73.7 | 75.7 | 101 | 99 | 89 | 90 | 85 | 68 | 95
72 | 0.011 | 81 | 86 | 96 | 96 | 30 |  | CN(C)C(=O)c1cc2cnc(Nc3ccc(C(=O)NCCCCCN=C=S)cc3F)nc2n1C1CCCC1 | 86.7 | -1.6 | 36.1 | 15.6 |  |  |  |  |  | 
76 | 0.006 | 86 | 89 | 97 | 96 | 38 |  | CN(C)C(=O)c1cc2cnc(Nc3ccc(C(=O)NCCCCN=C=S)cc3F)nc2n1C1CCCC1 | 78.9 | -7 | 28.7 | 24.4 |  |  |  |  |  | 
59 | 0.015 | 74 | 80 | 98 | 96 | 23 |  | CN(C)C(=O)c1cc2cnc(Nc3cccc(NC(=O)CCCCCCCN=C=S)c3)nc2n1C1CCCC1 | 86.9 | 44.6 | 50.6 | 96.7 |  |  |  |  |  | 
62 | 0.025 | 49 | 72 | 96 | 95 |  |  | CN(C)C(=O)c1cc2cnc(Nc3ccc(NC(=O)CCCCCCCN=C=S)cc3F)nc2n1C1CCCC1 | 14 | 8.65 | 7.5 | 94.1 |  |  |  |  |  | 
99 |  | 86 | 97 | 98 | 99 | 65 |  | CN(C)C(=O)c1cc2cnc(Nc3ccc(NC(=O)CCCCCCN=C=S)cc3)nc2n1C1CCCC1 | 80.9 | 43.3 | 50.9 | 102 |  |  |  |  |  | 
78 | 0.009 | 81 | 89 | 98 | 96 | 41 | > 20 | CN(C)C(=O)c1cc2cnc(Nc3ccc(S(=O)(=O)NCCCCCCN=C=S)cc3)nc2n1C1CCCC1 | 70.6 | 49.5 | 42.4 | 101 |  |  |  |  |  | 
68 | 0.034 | 78 | 89 | 95 | 94 | 34 |  | CN(C)C(=O)c1cc2cnc(Nc3ccc(C(=O)NCCCCCCN=C=S)cc3F)nc2n1C1CCCC1 | 77.6 | -11.8 | 29.1 | 22.9 |  |  |  |  |  | 
 | 0.068 | 68 | 46 | 90 | 94 | 21 |  | CN(C)C(=O)c1cc2cnc(Nc3ccc(C(=O)NCCCN=C=S)cc3O)nc2n1C1CCCC1 | 24.2 | 55.9 | 10.3 | 73 |  |  |  |  |  | 
84 | 0.009 | 77 | 86 | 97 | 97 | 45 | > 20 | CN(C)C(=O)c1cc2cnc(Nc3ccc(S(=O)(=O)NCCCCCCCN=C=S)cc3)nc2n1C1CCCC1 | 83 | 32.6 | 58.9 | 101 |  |  |  |  |  | 
